The values that follow come from ChEMBL document CHEMBL1687793, “Complementation of a Saccharomyces cerevisiae ERG11/CYP51 (sterol 14α-demethylase) doxycycline-regulated mutant and screening of the azole sensitivity of Aspergillus fumigatus isoenzymes CYP51A and CYP51B” (2010).

In brackets after ≈: the same amount, converted by molar mass.

A word on the MIC: it is the smallest concentration in the dilution series that meets the test's criterion for growth inhibition.

Holding throughout (format): functional
Test [1] deals with Saccharomyces cerevisiae. Briefly: Induction of 4alpha-methylfecosterol production in Saccharomyces cerevisiae YUG37 transformed with plasmid carrying cyp51A gene with compound-regulatable promoter by GC-MS analysis. Put shortly:
(§1)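 YUG37-erg11 yeast (native ERG11 under a doxycycline-regulatable promoter) carrying pYES2.1 with intronless A. fumigatus cyp51A or cyp51B. Single colonies, triplicate constructs, were grown in YM with 2% galactose/raffinose plus 5 μg ml−1 doxycycline for 72 h at 30°C and 180 rpm. Sterols were analysed by GC-MS and reported as mean % of sterol composition (SD).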

Test [2] deals with Saccharomyces cerevisiae. Kind of test: Induction of lanosterol/obtusifoliol production in Saccharomyces cerevisiae YUG37 transformed with plasmid carrying cyp51A gene in reverse orientation without doxycycline-regulatable promoter by GC-MS analysis. To be noted: in the assay text read “with doxycycline-regulatable promoter” for “without doxycycline-regulatable promoter”. In outline: (§2)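 The control was YUG37-erg11 transformed with pYES2.1 carrying reverse-oriented cyp51A, in triplicate. It was cultured 72 h (30°C, 180 rpm) in galactose/raffinose (2%) YM either with 5 μg ml−1 doxycycline or without doxycycline. GC-MS sterol profiling gave mean % of sterol composition (SD).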

Test [3] relates to Saccharomyces cerevisiae. Briefly: Induction of 4alpha-methylfecosterol production in Saccharomyces cerevisiae YUG37 transformed with plasmid carrying cyp51B gene with compound-regulatable promoter by GC-MS analysis. Put shortly: as §1
In test [4] the test system is Saccharomyces cerevisiae. Briefly: Induction of 4alpha-methylfecosterol production in Saccharomyces cerevisiae YUG37 transformed with plasmid carrying cyp51A gene in reverse orientation without doxycycline-regulatable promoter by GC-MS analysis. In outline:
as §2

Test [5] relates to Saccharomyces cerevisiae. Briefly: Induction of ergosterol production in Saccharomyces cerevisiae YUG37 transformed with plasmid carrying cyp51A gene in reverse orientation without doxycycline-regulatable promoter by GC-MS analysis. In outline:
as §2

In test [6] the test system is Saccharomyces cerevisiae. Briefly: Induction of ergosterol production in Saccharomyces cerevisiae YUG37 transformed with plasmid carrying cyp51A gene with compound-regulatable promoter by GC-MS analysis. Put shortly: as §1
The test system of test [7] is Saccharomyces cerevisiae. Kind of test: Induction of 14alpha-Methylergosta 8,24-dien- 3beta-6alpha-diol production in Saccharomyces cerevisiae YUG37 transformed with plasmid carrying cyp51B gene with compound-regulatable promoter by GC-MS analysis. In outline:
as §1

Test [8] concerns Saccharomyces cerevisiae. Briefly: Induction of 4,14alpha-dimethylcholesta 8,24-dienol production in Saccharomyces cerevisiae YUG37 transformed with plasmid carrying cyp51A gene with compound-regulatable promoter by GC-MS analysis. In outline:
as §1

The subject of test [9] is Saccharomyces cerevisiae. Kind of test: Induction of lanosterol/obtusifoliol production in Saccharomyces cerevisiae YUG37 transformed with plasmid carrying cyp51B gene with compound-regulatable promoter by GC-MS analysis. In outline: as §1
The subject of test [10] is Saccharomyces cerevisiae. Briefly: Induction of 14alpha-Methylergosta 8,24-dien- 3beta-6alpha-diol production in Saccharomyces cerevisiae YUG37 transformed with plasmid carrying cyp51A gene with compound-regulatable promoter by GC-MS analysis. Put shortly: as §1
For test [11], the system named is Saccharomyces cerevisiae. Kind of test: Induction of 4,14alpha-dimethylcholesta 8,24-dienol production in Saccharomyces cerevisiae YUG37 transformed with plasmid carrying cyp51B gene with compound-regulatable promoter by GC-MS analysis. Put shortly:
as §1

Test [12] concerns Saccharomyces cerevisiae. Briefly: Induction of ergosterol production in Saccharomyces cerevisiae YUG37 transformed with plasmid carrying cyp51B gene with compound-regulatable promoter by GC-MS analysis. Put shortly: as §1
In test [13] the test system is Saccharomyces cerevisiae. Kind of test: Induction of 14alpha-Methylergosta 8,24-dien- 3beta-6alpha-diol production in Saccharomyces cerevisiae YUG37 transformed with plasmid carrying cyp51A gene in reverse orientation without doxycycline-regulatable promoter by GC-MS analysis. Put shortly:
as §2

For test [14], the system named is Saccharomyces cerevisiae. Kind of test: Induction of lanosterol/obtusifoliol production in Saccharomyces cerevisiae YUG37 transformed with plasmid carrying cyp51A gene with compound-regulatable promoter by GC-MS analysis. In outline:
as §1

Test [15] deals with Saccharomyces cerevisiae. Kind of test: Induction of 4,14alpha-dimethylcholesta 8,24-dienol production in Saccharomyces cerevisiae YUG37 transformed with plasmid carrying cyp51A gene in reverse orientation without doxycycline-regulatable promoter by GC-MS analysis. Put shortly:
as §2

Test [16] relates to Saccharomyces cerevisiae. Kind of test: Antimicrobial activity against Saccharomyces cerevisiae YUG37 transformed with plasmid carrying cyp51A gene with doxycycline-regulatable promoter by broth dilution method in presence of doxycycline. In outline: (§3)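 CLSI M27-A2 broth microdilution in induction medium (galactose plus raffinose, 2%) containing 5 μg ml−1 doxycycline. Inoculum 2.5 × 10^3 cells ml−1. Final fluconazole 0.031–16 μg ml−1; clotrimazole, itraconazole and posaconazole 0.004–2.0 μg ml−1. Plates incubated at 30°C and scored at 72 h. MIC is the lowest concentration giving ≥80% growth inhibition versus drug-free control wells.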
(Broth dilution looks for growth in wells or tubes with falling amounts of substance.)

The test system of test [17] is Saccharomyces cerevisiae. Kind of test: Antimicrobial activity against Saccharomyces cerevisiae YUG37 transformed with plasmid carrying cyp51A gene in reverse orientation without doxycycline-regulatable promoter by broth dilution method. In outline: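 Reverse-oriented cyp51A control strain tested in galactose/raffinose medium without doxycycline. Otherwise CLSI M27-A2 broth microdilution with inoculum 2.5 × 10^3 cells ml−1. Incubated at 30°C and read at 72 h. MIC is the lowest concentration giving ≥80% growth inhibition relative to control wells.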

For test [18], the system named is Saccharomyces cerevisiae. Briefly: Antimicrobial activity against Saccharomyces cerevisiae YUG37 transformed with plasmid carrying cyp51B gene with doxycycline-regulatable promoter by broth dilution method in presence of doxycycline. Put shortly:
as §3

The subject of test [19] is Saccharomyces cerevisiae. Kind of test: Ratio of MIC for Saccharomyces cerevisiae YUG37 transformed with plasmid carrying cyp51A gene with compound-regulatable promoter to MIC for Saccharomyces cerevisiae YUG37 transformed with plasmid carrying cyp51B gene with compound-regulatable promoter.

Turning to `C[C@H]1c2cccc(O)c2C(=O)C2=C(O)[C@]3(O)C(=O)C(C(N)=O)=C(O)[C@@H](N(C)C)[C@@H]3[C@@H](O)[C@@H]21.O` [DOXYCYCLINE], the Activity is given as 2% in the test with Saccharomyces cerevisiae [1]; 40.6% in the test on Saccharomyces cerevisiae [2]; 1.7% in the test with Saccharomyces cerevisiae [3]; 1.9% with Saccharomyces cerevisiae [4]; 4% in the test with Saccharomyces cerevisiae [5]; 40.8% in the test with Saccharomyces cerevisiae [6]. The Activity with Saccharomyces cerevisiae [7] is listed as 10.5%; in the test on Saccharomyces cerevisiae [8], 2.6%; in the test with Saccharomyces cerevisiae [9] it was 45.4%; in the test on Saccharomyces cerevisiae [10] it was 20.5%; with Saccharomyces cerevisiae [11], 2.9%; with Saccharomyces cerevisiae [12] it was 39.5%. For the same molecule, the Activity is listed as 51.1% with Saccharomyces cerevisiae [13], 34.1% in the test on Saccharomyces cerevisiae [14] and 3.3% in the test with Saccharomyces cerevisiae [15].
`CC[C@@H]([C@H](C)O)n1ncn(-c2ccc(N3CCN(c4ccc(OC[C@@H]5CO[C@@](Cn6cncn6)(c6ccc(F)cc6F)C5)cc4)CC3)cc2)c1=O` [POSACONAZOLE]: the values for the MIC in the test on Saccharomyces cerevisiae [16], in the test with Saccharomyces cerevisiae [17] and with Saccharomyces cerevisiae [18] were 0.063 µg/mL, 0.063 µg/mL (≈ 0.0899 µM) and 0.063 µg/mL, respectively.
With `OC(Cn1cncn1)(Cn1cncn1)c1ccc(F)cc1F` [FLUCONAZOLE], the Ratio with Saccharomyces cerevisiae [19] is on record as 16. The minimum inhibitory concentration (MIC) was determined as 8 µg/mL in the test with Saccharomyces cerevisiae [16], 0.25 µg/mL (≈ 0.816 µM) with Saccharomyces cerevisiae [17] and 0.5 µg/mL with Saccharomyces cerevisiae [18].
With `Clc1ccccc1C(c1ccccc1)(c1ccccc1)n1ccnc1` [CLOTRIMAZOLE], the minimum inhibitory concentration (MIC) with Saccharomyces cerevisiae [16] amounted to 0.016 µg/mL; in the test on Saccharomyces cerevisiae [17] it was 0.016 µg/mL (≈ 0.0464 µM); with Saccharomyces cerevisiae [18], 0.016 µg/mL.
As for `CCC(C)n1ncn(-c2ccc(N3CCN(c4ccc(OCC5COC(Cn6cncn6)(c6ccc(Cl)cc6Cl)O5)cc4)CC3)cc2)c1=O` (stereo unspecified) [ITRACONAZOLE], the MIC in the test on Saccharomyces cerevisiae [16] worked out at 0.125 µg/mL; with Saccharomyces cerevisiae [17] it was 0.031 µg/mL (≈ 0.0439 µM); in the test on Saccharomyces cerevisiae [18], 0.125 µg/mL.
For the molecule `C[C@@H](c1ncncc1F)[C@](O)(Cn1cncn1)c1ccc(F)cc1F` [VORICONAZOLE], the MIC in the test on Saccharomyces cerevisiae [16] is 0.004 µg/mL; against Saccharomyces cerevisiae [17], 0.004 µg/mL (≈ 0.0115 µM); in the test on Saccharomyces cerevisiae [18], 0.004 µg/mL.
